From ChEMBL document CHEMBL4020787, “Lodopyridones B and C from a marine sediment-derived bacterium Saccharomonospora sp” (Bioorg Med Chem Lett, 2017)
Calls of active or inactive are those of the source. The rule behind the calls is not given here.

Key:
[1] = molecular target: Beta-secretase 1 (Homo sapiens) (UniProt P56817); test: Inhibition of BACE1 in human SH-SY5Y cells assessed as decrease in amyloid beta (1 to 42) production at 1000 uM after 24 hrs by ELISA relative to control; type: cell-based
Summary of the method: (§1)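 SH-SY5Y cells were exposed to the compound, and released Aβ40 and Aβ42 were quantified separately as percent of untreated control. Isoliquiritigenin was run in parallel as the reference drug.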

[2] = molecular target: Beta-secretase 1 (Homo sapiens) (UniProt P56817); test: Inhibition of BACE1 in human SH-SY5Y cells assessed as decrease in amyloid beta (1 to 40) production after 24 hrs by ELISA relative to control; type: cell-based; summary of the method: as §1
[3] = molecular target: Beta-secretase 1 (Homo sapiens) (UniProt P56817); test: Inhibition of BACE1 (unknown origin) at 100 uM using Rh-EVNLDAEFK-Quencher as substrate after 60 mins by fluorescence spectroscopy relative to control
Summary of the method: (§2)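 Enzyme tested across a concentration series, with isoliquiritigenin as the reference drug. Activity is reported as percent inhibition.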

[4] = molecular target: Beta-secretase 1 (Homo sapiens) (UniProt P56817); test: Inhibition of BACE1 in human SH-SY5Y cells assessed as decrease in amyloid beta (1 to 40) production at 1000 uM after 24 hrs by ELISA relative to control; type: cell-based; summary of the method: as §1
[5] = molecular target: Beta-secretase 1 (Homo sapiens) (UniProt P56817); test: Inhibition of BACE1 (unknown origin) at 1 to 100 uM using Rh-EVNLDAEFK-Quencher as substrate after 60 mins by fluorescence spectroscopy; summary of the method: as §2
[6] = molecular target: Beta-secretase 1 (Homo sapiens) (UniProt P56817); test: Inhibition of BACE1 (unknown origin) at <100 nM using Rh-EVNLDAEFK-Quencher as substrate after 60 mins by fluorescence spectroscopy; summary of the method: as §2
[7] = molecular target: Beta-secretase 1 (Homo sapiens) (UniProt P56817); test: Inhibition of BACE1 in human SH-SY5Y cells assessed as decrease in amyloid beta (1 to 42) production after 24 hrs by ELISA relative to control; type: cell-based; summary of the method: as §1

Beta-secretase 1 (Homo sapiens), sequence (P56817 whole entry): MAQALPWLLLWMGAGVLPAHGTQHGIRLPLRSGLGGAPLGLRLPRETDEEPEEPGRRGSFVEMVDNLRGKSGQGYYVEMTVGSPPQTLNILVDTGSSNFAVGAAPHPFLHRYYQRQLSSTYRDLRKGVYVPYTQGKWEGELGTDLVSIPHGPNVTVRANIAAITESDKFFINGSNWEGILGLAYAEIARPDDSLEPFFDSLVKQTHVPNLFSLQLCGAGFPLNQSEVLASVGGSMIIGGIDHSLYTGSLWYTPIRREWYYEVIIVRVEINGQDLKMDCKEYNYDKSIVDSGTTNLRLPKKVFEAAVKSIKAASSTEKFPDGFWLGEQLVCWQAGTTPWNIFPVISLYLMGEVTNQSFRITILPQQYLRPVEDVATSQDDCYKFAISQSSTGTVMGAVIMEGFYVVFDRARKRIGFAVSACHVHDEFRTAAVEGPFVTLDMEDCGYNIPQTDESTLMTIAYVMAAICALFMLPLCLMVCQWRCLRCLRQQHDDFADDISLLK

inhibition [1] [%]	inhibition [2]	inhibition [3] [%]	inhibition [4] [%]	inhibition [5]	inhibition [6]	inhibition [7]	Compound
49	Dose-dependent effect	60	41	Dose-dependent effect	inactive	Dose-dependent effect	COc1c(-c2csc(-c3ccc4cc(Cl)ccc4n3)n2)n(C)c(C(=O)NCCOC(C)=O)c(SC)c1=O
		51		Dose-dependent effect	inactive		COc1c(-c2csc(-c3ccc4cc(Cl)ccc4n3)n2)n(C)c(C(=O)NCCO)c([S+](C)[O-])c1=O (stereo not drawn)
		42		Dose-dependent effect	inactive		COc1c(-c2csc(-c3ccc4cc(Cl)ccc4n3)n2)n(C)c(C(=O)NCCO)c(SC)c1=O
